Values after ≈ are worked out from the molar mass of the structure shown.
Legend:
Format in all cases: functional
HUVEC [1] = assay: In vitro anti-proliferative activity against human umbilical vein endothelial cells at 5 uM.; details: for inhibition of growth at 5 µM: Homo sapiens, HUVEC, read-out: GI
HUVEC [2] = assay: Anti-proliferative activity against human umbilical vein endothelial cells (HUVECs)
Method in brief: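 HUVECs seeded at 1500 cells/well and cultured 24 h at 37 °C, then exposed to a dose-response series of compound for 24 h. Proliferation was read as ³H-thymidine incorporation by scintillation proximity assay. GI₅₀ was taken from plots of percent-of-control ³H-thymidine uptake versus compound concentration.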

Bos taurus = organism: Bos taurus; assay: Anti-proliferative activity against calf endothelial cells; details: endothelial cell

| SMILES | inhibition of growth at 5 µM (HUVEC [1]) | GI50 (HUVEC [2]; Homo sapiens, HUVEC) | further results |
| --- | --- | --- | --- |
| COc1cc(/C=C/C(=O)NC2CCC(NC(=O)[C@@H](O)[C@H](N)CC3CCCCC3)CC2)cc(OC)c1OC (some centres not stated) | 52% |  |  |
| COc1cc(/C=C/C(=O)Nc2ccc(NC(=O)[C@@H](O)[C@H](N)CCc3ccccc3)c(C)c2)cc(OC)c1OC | 92% | 2.3 µM |  |
| CCSCC[C@@H](N)[C@H](O)C(=O)Nc1ccc(NC(=O)/C=C/c2cc(OC)c(OC)c(OC)c2)cc1 | 89% |  |  |
| COc1cc(/C=C/C(=O)O[C@@H]2CC[C@]3(CO3)[C@@H]([C@]3(C)O[C@H]3CCC=C(C)C)[C@@H]2OC)cc(OC)c1OC |  |  | IC50 (Bos taurus): 3e-05 ng/mL (≈ 5.81e-05 nM) |
| CCOc1ccc(CCC(=O)Nc2ccc(NC(=O)[C@@H](O)[C@H](N)CC3CCCCC3)cc2)cc1 | 42% |  |  |
| CCOc1ccc(/C=C/C(=O)Nc2ccc(NC(=O)[C@@H](O)[C@H](N)CCc3ccccc3)cc2)cc1 | > 98% | 1.8 µM |  |
| COc1cc(/C=C/C(=O)Nc2ccc(NC(=O)[C@@H](O)[C@H](N)CCc3ccccc3)cc2)cc(OC)c1OC | > 98% | 0.85 µM |  |
| CCSCC[C@@H](N)[C@H](O)C(=O)Nc1ccccc1 | 0% |  |  |
| COc1cc(/C=C/C(=O)NC2CCC(NC(=O)[C@@H](O)[C@H](N)CCc3ccccc3)CC2)cc(OC)c1OC (some centres not stated) | 46% |  |  |
| COc1cc(/C=C/C(=O)Nc2ccc(NC(=O)[C@@H](O)[C@H](N)CCC3CCCCC3)cc2)cc(OC)c1OC | > 98% | 0.8 µM |  |
| COc1cc(NC(=O)/C=C/c2cc(OC)c(OC)c(OC)c2)ccc1NC(=O)[C@@H](O)[C@H](N)CCc1ccccc1 | > 98% | 0.7 µM |  |
| COc1cc(/C=C/C(=O)Nc2ccc(NC(=O)[C@@H](O)[C@H](N)CC3CCCCC3)cc2C)cc(OC)c1OC | > 98% | 1.8 µM |  |
| COc1cc(/C=C/C(=O)Nc2ccc(NC(=O)[C@@H](O)[C@H](N)Cc3ccccc3)cc2)cc(OC)c1OC | 93% |  |  |
| COc1cc(NC(=O)[C@@H](O)[C@H](N)CC2CCCCC2)ccc1NC(=O)/C=C/c1cc(OC)c(OC)c(OC)c1 | > 98% | 1.2 µM |  |
| CCOc1ccc(/C=C/C(=O)Nc2ccc(NC(=O)[C@@H](O)[C@H](N)CC3CCCCC3)cc2)cc1 | > 98% | 1 µM |  |
| CCSCC[C@@H](N)[C@H](O)C(=O)Nc1ccc(NC(=O)c2cc(OC)c(OC)c(OC)c2)cc1 (single isomer, unassigned) | 20% |  |  |
| CCSCCC(N)C(O)C(=O)Nc1ccc(NC(=O)/C=C/c2ccc(OC)cc2)cc1 (single isomer, unassigned) | 43% |  |  |
| CCSCCC(N)C(O)C(=O)Nc1ccc(NC(=O)/C=C/c2ccccc2)cc1 (single isomer, unassigned) | 48% |  |  |
| CCSCC[C@@H](N)[C@H](O)C(=O)Nc1ccc(NC(=O)c2ccc(OC)cc2)cc1 (single isomer, unassigned) | 15% |  |  |
| CCOc1ccc(/C=C/C(=O)Nc2ccc(NC(=O)C(O)C(N)CCSCC)cc2)cc1 (single isomer, unassigned) | 91% |  |  |
| COc1cc(/C=C/C(=O)Nc2ccc(NC(=O)[C@@H](O)[C@H](N)CC3CCCCC3)cc2)cc(OC)c1OC (stereo in doubt) |  |  | growth inhibition (GI) (HUVEC [1]): 96%; GI50 (HUVEC [2]): 2 µM |
| COc1cc(/C=C/C(=O)Nc2ccc(NC(=O)[C@@H](O)[C@H](N)CC3CCCCC3)cc2)cc(OC)c1OC (stereo in doubt; 11) | > 98% |  | GI50 (HUVEC [2]): 0.67 µM |

— ChEMBL document CHEMBL1149197, “Design and synthesis of beta-amino-alpha-hydroxy amide derivatives as inhibitors of MetAP2 and HUVEC growth” (Bioorg Med Chem Lett, 2004)
